The source made the active and inactive calls.
Columns and labels:
MCF7 = experiment: Cytotoxicity against human MCF7 cells up to 20 uM after 72 hrs by trypan blue exclusion assay; assay type: functional, cell-based
Summary of the method: (§1)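 Tumor lines grown at 37 °C in 5% CO₂, in RPMI 1640 or DMEM with FBS. Cells exposed to compound from 10 nM to 20 μM for 72 h. Cytotoxicity counted by trypan blue exclusion: cells scraped, suspended in 0.25% w/v trypan blue in PBS and counted in a Malassez cell under light microscopy. IC50 is the concentration giving 50% cytotoxicity.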

N2a [1] = experiment: Cytotoxicity against mouse Neuro2a cells up to 20 uM after 72 hrs by trypan blue exclusion assay; assay type: functional, cell-based; summary of the method: as §1
P19 [2] = experiment: Cytotoxicity against mouse P19 cells up to 20 uM after 3 days by trypan blue exclusion assay; assay type: functional, cell-based
Summary of the method: (§2)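 U937 and P19 cells treated with compound. Cell death scored by trypan blue exclusion, with cells scraped, suspended in 0.25% w/v trypan blue in PBS and counted in a Malassez cell. IC50 is the concentration giving 50% cytotoxicity.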

U-937 [3] = experiment: Induction of dendrite out growth in IL-4/GMCSF-stimulated human U937 cells assessed as dendrite length at 100 nM after 48 hrs by light microscopy; assay type: functional
Summary of the method: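 U937 cells at 1.1 × 10⁶ cells/mL were primed with 10 ng/mL PMA for 48 h in RPMI with 10% heat-inactivated serum. Adherent cells were then given 100 ng/mL IL-4 plus 100 ng/mL GM-CSF or 100 nM compound for 48 h. Dendrite length scored by light microscopy, from none to over 100 μm with a contact network.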

Mus musculus = organism: Mus musculus; experiment: Neuroprotective activity in mouse motoneuron assessed as cell proliferation at 10 nM treated for 3 days measured on day 2 to 6 post-treatment by cell counting method; assay type: functional; settings: in the assay text read “cell survival” for “cell proliferation”
Summary of the method: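 Purified mouse motoneurons; solvent vehicle, 100 ng/mL BDNF or 10 nM test agent added immediately after seeding; cells counted at days 2, 3, 4 and 6; surviving motoneurons expressed as percentage.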

P19 [4] = experiment: Induction of dendrite out growth in IL-4/GMCSF-stimulated mouse P19 cells assessed as dendrite length at 100 nM after 48 hrs by light microscopy; assay type: functional
A549 = experiment: Cytotoxicity against human A549 cells up to 20 uM after 72 hrs by trypan blue exclusion assay; assay type: functional, cell-based; summary of the method: as §1
U-937 [5] = experiment: Cytotoxicity against human U937 cells up to 20 uM after 72 hrs by trypan blue exclusion assay; assay type: functional, cell-based; summary of the method: as §1
TS/A = experiment: Cytotoxicity against mouse TSA cells up to 20 uM after 72 hrs by trypan blue exclusion assay; assay type: functional, cell-based; summary of the method: as §1
SW-620 = experiment: Cytotoxicity against human SW620 cells up to 20 uM after 72 hrs by trypan blue exclusion assay; assay type: functional, cell-based; summary of the method: as §1
NB-4 = experiment: Cytotoxicity against human NB4 cells up to 20 uM after 72 hrs by trypan blue exclusion assay; assay type: functional, cell-based; summary of the method: as §1
P19 [6] = experiment: Induction of neuritogenesis in mouse P19 cells assessed as dendrite expansion at 10 nM after 48 hrs by light microscopy; assay type: functional, cell-based
Summary of the method: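 P19 embryonal carcinoma cells exposed to 10 nM or solvent vehicle for 48 h; dendrite expansion and cell-contact network assessed by light microscopy.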

P19 [7] = experiment: Induction of mouse P19 cell differentiation into neuron assessed as stimulation of MAP2A expression at 10 nM after 48 hrs by immunocytochemistry; assay type: functional, cell-based
Summary of the method: (§3)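 P19 cells seeded at 10 000/well and treated with vehicle or 10 nM compound. Cells fixed in 4% paraformaldehyde, permeabilized with 1% BSA/0.05% saponin and blocked in 3% BSA. Stained with anti-MAP2A (1/100) or anti-β3-tubulin (1/200) for 1 h at room temperature, then TRITC secondary, and viewed by fluorescence microscopy.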

SK-N-SH [8] = experiment: Cytotoxicity against human SK-N-SH cells up to 20 uM after 72 hrs by trypan blue exclusion assay; assay type: functional, cell-based; summary of the method: as §1
P19 [9] = experiment: Induction of neurite outgrowth in mouse P19 cells at 100 nM after 48 hrs by crystal violet staining; assay type: functional, cell-based
HCT-8 = experiment: Cytotoxicity against human HCT8 cells up to 20 uM after 72 hrs by trypan blue exclusion assay; assay type: functional, cell-based; summary of the method: as §1
P19 [10] = experiment: Induction of mouse P19 cell differentiation into neuron assessed as stimulation of beta-3 tubulin expression at 10 nM after 48 hrs by immunocytochemistry; assay type: functional, cell-based; summary of the method: as §3
P19 [11] = experiment: Induction of mouse P19 cell differentiation into neuron assessed as stimulation of NMDAR1 expression at 10 nM after 48 hrs by Western blotting; assay type: functional, cell-based
Summary of the method: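 P19 cells treated with 10 nM compound for 48 h and lysed in Tris pH 7.4 RIPA-type buffer. Proteins run on 7.5% SDS-PAGE and blotted to PVDF. Probed overnight at 4 °C with anti-NMDAR1 (1:1000), with GAPDH as loading control, and detected by enhanced chemiluminescence.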

SK-N-SH [12] = experiment: Induction of neurite outgrowth in human SK-N-SH cells at 100 nM after 48 hrs by crystal violet staining; assay type: functional, cell-based
U-87MG ATCC [13] = experiment: Cytotoxicity against human U87 cells up to 20 uM after 72 hrs by trypan blue exclusion assay; assay type: functional, cell-based; summary of the method: as §1
SH-SY5Y [14] = experiment: Cytotoxicity against human SH-SY5Y cells up to 20 uM after 72 hrs by trypan blue exclusion assay; assay type: functional, cell-based; summary of the method: as §1
B16-F10 = experiment: Cytotoxicity against mouse B16F10 cells up to 20 uM after 72 hrs by trypan blue exclusion assay; assay type: functional, cell-based; summary of the method: as §1
U-937 [15] = experiment: Cytotoxicity against human U937 cells up to 20 uM after 3 days by trypan blue exclusion assay; assay type: functional, cell-based; summary of the method: as §2
SH-SY5Y [16] = experiment: Induction of neurite outgrowth in human SH-SY5Y cells at 100 nM after 48 hrs by crystal violet staining; assay type: functional, cell-based
Summary of the method: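 Cells exposed to 100 nM compound for 48 h on poly-D-lysine-coated inserts with a 3 μm pore membrane. Neurites crossing the membrane were methanol-fixed and stained, cell bodies were removed, and the dye was extracted and read at 562 nm.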

P19 [17] = experiment: Cytotoxicity against mouse P19 cells after 3 days by trypan blue exclusion assay; assay type: functional, cell-based; settings: p19; summary of the method: as §2
U-937 [18] = experiment: Cytotoxicity against human U937 cells after 3 days by trypan blue exclusion assay; assay type: functional, cell-based; settings: u-937; summary of the method: as §2
U-87MG ATCC [19] = experiment: Induction of neurite outgrowth in human U87 cells at 100 nM after 48 hrs by crystal violet staining; assay type: functional, cell-based
N2a [20] = experiment: Induction of neurite outgrowth in mouse Neuro2a cells at 100 nM after 48 hrs by crystal violet staining; assay type: functional, cell-based
SK-MEL-28 = experiment: Cytotoxicity against human SK-MEL-28 cells up to 20 uM after 72 hrs by trypan blue exclusion assay; assay type: functional, cell-based; summary of the method: as §1
P19 [21] = experiment: Cytotoxicity against mouse P19 cells up to 20 uM after 72 hrs by trypan blue exclusion assay; assay type: functional, cell-based; summary of the method: as §1
KG-1 = experiment: Cytotoxicity against human KG1 cells up to 20 uM after 72 hrs by trypan blue exclusion assay; assay type: functional, cell-based; summary of the method: as §1

CC(C)CCC[C@@H](C)[C@H]1CC[C@H]2C3=C[C@@H](NCCCNCCCCN)[C@@]4(O)C[C@@H](O)CC[C@]4(C)[C@H]3CC[C@]12C [DENDROGENIN B]
inactive: Activity (MCF7) | Activity (N2a [1]) | Activity (P19 [2]) | Activity (A549) | Activity (U-937 [5]) | Activity (TS/A) | Activity (SW-620) | Activity (NB-4) | Activity (SK-N-SH [8]) | Activity (HCT-8) | Activity (U-87MG ATCC [13]) | Activity (SH-SY5Y [14]) | Activity (B16-F10) | Activity (U-937 [15]) | Activity (SK-MEL-28) | Activity (P19 [21]) | Activity (KG-1)
<5 um: Activity (U-937 [3])
Not Active: IC50 (P19 [17]) | IC50 (U-937 [18])
active: Activity (Mus musculus) | Activity (P19 [6]) | Activity (P19 [7]) | Activity (P19 [9]) | Activity (P19 [10]) | Activity (P19 [11]) | Activity (SK-N-SH [12]) | Activity (SH-SY5Y [16]) | Activity (U-87MG ATCC [19]) | Activity (N2a [20])
> 100 um: Activity (P19 [4])
